ChEMBL document CHEMBL3576847, “Discovery of 1-(3,3-dimethylbutyl)-3-(2-fluoro-4-methyl-5-(7-methyl-2-(methylamino)pyrido[2,3-d]pyrimidin-6-yl)phenyl)urea (LY3009120) as a pan-RAF inhibitor with minimal paradoxical activation and activity against BRAF or RAS mutant tumor cells” (J Med Chem, 2015)
Converted amounts (≈) assume the structure as drawn.

How the values were obtained:
[1] = Lipophilicity, log P of the compound; type: physicochemical; conditions: octanol/water
HCT-116 = assay: cells; conditions: Homo sapiens, HCT-116, 67 h
[2] = biological target: Mitogen-activated protein kinase kinase kinase 1 (Homo sapiens, UniProt Q13233); assay: Competitive binding affinity to MAP3K1 in human A375 cells after 15 mins in presence of ATP analogue; type: cell-based, A-375
In short: (§1)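 A375 whole-cell lysate incubated with compound for 15 min. Binding to over 170 kinases was measured by direct competition with an ATP analog (KiNativ platform). IC50 reported in nM.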

[3] = Cmax in dog at 10 mg/kg, po administered as solid suspension; type: ADME, organism-based, Canis lupus familiaris; set-up: dose 10 mg/kg, route oral; conditions: in vivo
[4] = AUC (0 to 24 hrs) in Sprague-Dawley rat at 10 mg/kg, po administered as suspension in 1% HEC; type: ADME, organism-based; set-up: dose 10 mg/kg, time < 24 hr, route oral; conditions: in vivo
[5] = Half life in dog at 1 mg/kg, iv administered as 20% cyclodextrin solution; type: ADME, organism-based, Canis lupus familiaris; conditions: in vivo
In short: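 Single 1 mg/kg iv dose given as a 20% cyclodextrin solution to rat, dog (male, fasted, crossover, n = 4) or monkey (male, fasted). Clearance, volume of distribution and half-life were calculated. Clearance is also expressed relative to species hepatic blood flow (Qh).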

GTPase KRas = GTPase KRas (Homo sapiens, UniProt P01116, G13D); assay: Inhibition of KRAS G13D mutant in human HCT116 cells assessed as inhibition of ERK phosphorylation by ELISA; type: cell-based, HCT-116
In short: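 HCT116 cells (KRAS G13D, BRAF WT; RAF signalling via CRAF) were treated with compound, and the change in cellular phospho-ERK was measured. IC50 was taken as the concentration inhibiting phospho-ERK.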

[6] = AUC (0 to 24 hrs) in dog at 10 mg/kg, po administered as solid suspension; type: ADME, organism-based, Canis lupus familiaris; set-up: time < 24 hr, dose 10 mg/kg, route oral; conditions: in vivo
[7] = Cmax in Sprague-Dawley rat at 10 mg/kg, po administered as suspension in 20% cyclodextrin; type: ADME, organism-based; set-up: dose 10 mg/kg, route oral; conditions: in vivo
[8] = Solubility of the compound in simulated fasted intestinal fluid; type: ADME
[9] = biological target: Interleukin-1 receptor-associated kinase 1 (Homo sapiens, UniProt P51617); assay: Competitive binding affinity to IRAK1 in human A375 cells after 15 mins in presence of ATP analogue; type: cell-based, A-375
[10] = AUC (0 to 24 hrs) in Sprague-Dawley rat at 10 mg/kg, po administered as suspension in 20% cyclodextrin; type: ADME, organism-based; set-up: dose 10 mg/kg, time < 24 hr, route oral; conditions: in vivo
[11] = biological target: Tyrosine-protein kinase Fyn (Homo sapiens, UniProt P06241); assay: Competitive binding affinity to FYN in human A375 cells after 15 mins in presence of ATP analogue; type: cell-based, A-375; in short: as §1
[12] = Half life in dog at 10 mg/kg, po administered as API capsule; type: ADME, organism-based, Canis lupus familiaris; conditions: in vivo

GTPase KRas, sequence (P01116 whole entry G13D): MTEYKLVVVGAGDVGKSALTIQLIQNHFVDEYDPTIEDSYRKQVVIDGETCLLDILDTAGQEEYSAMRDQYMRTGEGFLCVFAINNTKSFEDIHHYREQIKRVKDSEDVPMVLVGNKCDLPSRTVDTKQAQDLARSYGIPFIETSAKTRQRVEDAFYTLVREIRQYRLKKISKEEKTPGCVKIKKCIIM
Tyrosine-protein kinase Fyn, sequence (P06241 whole entry): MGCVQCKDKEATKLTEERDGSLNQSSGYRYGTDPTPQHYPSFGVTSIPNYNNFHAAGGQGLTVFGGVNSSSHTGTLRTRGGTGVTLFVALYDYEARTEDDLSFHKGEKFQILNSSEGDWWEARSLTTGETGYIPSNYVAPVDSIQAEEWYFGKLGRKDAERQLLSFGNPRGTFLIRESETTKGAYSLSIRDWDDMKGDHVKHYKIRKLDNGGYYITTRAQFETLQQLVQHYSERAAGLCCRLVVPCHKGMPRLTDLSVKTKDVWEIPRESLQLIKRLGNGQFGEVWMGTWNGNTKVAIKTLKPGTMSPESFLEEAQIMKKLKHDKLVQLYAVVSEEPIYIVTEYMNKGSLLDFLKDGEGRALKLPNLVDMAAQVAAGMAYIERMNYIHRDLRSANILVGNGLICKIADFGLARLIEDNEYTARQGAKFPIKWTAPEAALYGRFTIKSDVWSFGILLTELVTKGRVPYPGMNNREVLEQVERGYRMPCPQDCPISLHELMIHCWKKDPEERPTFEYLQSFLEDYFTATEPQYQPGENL
Mitogen-activated protein kinase kinase kinase 1, sequence (Q13233 whole entry): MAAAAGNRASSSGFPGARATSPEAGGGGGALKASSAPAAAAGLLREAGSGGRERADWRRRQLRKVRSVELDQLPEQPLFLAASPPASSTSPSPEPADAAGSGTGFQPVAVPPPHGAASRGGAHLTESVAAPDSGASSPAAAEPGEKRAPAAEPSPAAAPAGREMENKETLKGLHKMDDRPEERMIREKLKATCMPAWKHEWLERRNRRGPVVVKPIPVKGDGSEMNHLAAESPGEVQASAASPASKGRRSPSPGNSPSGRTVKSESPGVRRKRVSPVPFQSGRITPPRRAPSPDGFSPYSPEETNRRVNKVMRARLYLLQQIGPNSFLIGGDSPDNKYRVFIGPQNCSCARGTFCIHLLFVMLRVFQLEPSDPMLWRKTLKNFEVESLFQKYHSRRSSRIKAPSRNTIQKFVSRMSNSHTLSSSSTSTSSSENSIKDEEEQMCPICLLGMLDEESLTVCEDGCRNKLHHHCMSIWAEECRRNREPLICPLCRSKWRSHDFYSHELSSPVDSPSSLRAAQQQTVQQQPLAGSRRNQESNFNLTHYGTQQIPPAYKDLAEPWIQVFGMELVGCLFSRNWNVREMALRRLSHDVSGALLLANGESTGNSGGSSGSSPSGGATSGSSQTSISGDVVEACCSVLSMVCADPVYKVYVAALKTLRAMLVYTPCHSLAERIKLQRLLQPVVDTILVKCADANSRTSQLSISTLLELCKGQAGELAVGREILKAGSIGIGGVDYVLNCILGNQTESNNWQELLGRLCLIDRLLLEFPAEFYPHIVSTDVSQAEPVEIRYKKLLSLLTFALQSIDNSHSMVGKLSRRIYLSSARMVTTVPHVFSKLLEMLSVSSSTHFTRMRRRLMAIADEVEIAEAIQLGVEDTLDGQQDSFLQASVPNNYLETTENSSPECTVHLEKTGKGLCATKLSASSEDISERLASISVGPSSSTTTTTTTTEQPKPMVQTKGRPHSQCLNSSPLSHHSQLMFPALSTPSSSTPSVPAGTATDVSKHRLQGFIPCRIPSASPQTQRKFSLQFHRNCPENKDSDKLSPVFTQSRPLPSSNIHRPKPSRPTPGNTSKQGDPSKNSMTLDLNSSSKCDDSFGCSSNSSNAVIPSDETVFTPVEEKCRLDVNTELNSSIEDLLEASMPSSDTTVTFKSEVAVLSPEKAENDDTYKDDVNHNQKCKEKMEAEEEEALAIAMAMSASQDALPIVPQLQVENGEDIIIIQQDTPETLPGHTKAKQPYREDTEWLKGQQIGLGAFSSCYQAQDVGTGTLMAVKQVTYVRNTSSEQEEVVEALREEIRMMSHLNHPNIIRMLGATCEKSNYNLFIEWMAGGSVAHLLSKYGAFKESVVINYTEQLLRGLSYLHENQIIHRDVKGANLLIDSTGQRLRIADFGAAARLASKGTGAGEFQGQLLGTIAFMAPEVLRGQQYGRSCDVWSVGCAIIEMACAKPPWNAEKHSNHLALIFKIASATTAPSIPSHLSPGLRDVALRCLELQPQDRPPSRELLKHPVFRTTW
Interleukin-1 receptor-associated kinase 1, sequence (P51617 whole entry): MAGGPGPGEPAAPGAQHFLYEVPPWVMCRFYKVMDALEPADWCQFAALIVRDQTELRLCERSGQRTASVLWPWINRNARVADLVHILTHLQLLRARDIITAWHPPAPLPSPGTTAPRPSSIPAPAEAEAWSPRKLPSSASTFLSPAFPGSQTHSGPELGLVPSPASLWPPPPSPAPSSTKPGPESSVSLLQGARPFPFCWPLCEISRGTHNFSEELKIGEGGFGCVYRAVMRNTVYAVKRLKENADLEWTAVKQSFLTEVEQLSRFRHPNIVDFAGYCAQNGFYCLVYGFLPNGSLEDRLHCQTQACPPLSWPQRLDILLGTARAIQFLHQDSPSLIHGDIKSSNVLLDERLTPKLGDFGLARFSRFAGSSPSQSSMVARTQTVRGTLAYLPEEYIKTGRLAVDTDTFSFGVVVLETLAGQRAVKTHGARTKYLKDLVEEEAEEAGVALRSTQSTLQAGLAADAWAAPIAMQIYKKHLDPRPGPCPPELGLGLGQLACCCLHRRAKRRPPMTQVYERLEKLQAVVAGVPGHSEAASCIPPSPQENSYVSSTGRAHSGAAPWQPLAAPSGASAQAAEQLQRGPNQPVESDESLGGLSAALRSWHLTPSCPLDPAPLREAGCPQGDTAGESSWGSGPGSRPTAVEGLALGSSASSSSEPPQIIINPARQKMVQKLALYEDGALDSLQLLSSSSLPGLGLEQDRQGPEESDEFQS

Which results are given for `CNc1ncc2cc(-c3cc(NC(=O)NCCC(C)(C)C)c(F)cc3C)c(C)nc2n1` [LY-3009120]?
logP [1]: 4.29; IC50 (HCT-116): 220 nM; IC50 [2]: 98 nM; Cmax [3]: 511 ng/mL; AUC(0-t) at 24 h [4]: 169 ng·h/mL; half-life [5]: 1.8 h; IC50 (GTPase KRas): 150 nM; AUC(0-t) at 24 h [6]: 2090 ng·h/mL; Cmax [7]: 396 ng/mL; solubility [8]: 2 µg/mL (≈ 4.71 µM); IC50 [9]: 390 nM; AUC(0-t) at 24 h [10]: 1670 ng·h/mL; IC50 [11]: 91 nM; half-life [12]: 7.6 h
